Data published in ChEMBL document CHEMBL1140288, “First synthesis and evaluation of the inhibitory effects of aza analogues of TSAO on HIV-1 replication” (J Med Chem, 2005).
pEC50: −log10 of the molar value.

Assays:
CCRF-CEM [1] = assay: Concentration of compound required to inhibit HIV-2 (ROD) induced cytopathicity in CEM cell culture by 50%; assay type: functional, cell-based; settings: Homo sapiens
How it was run: (§1)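 CEM cells at 4 × 10⁵ per mL infected at ~100 CCID₅₀ per mL of cell suspension, then mixed 1:1 with compound dilutions in microtiter wells. Giant cell formation was scored microscopically after 4 days. EC₅₀ is the concentration inhibiting virus-induced cytopathicity by 50%. Mutant HIV-1(IIIB) RT strains were selected as described previously.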

MT4 [2] = assay: Concentration of compound required to reduce by 50% the number of viable cells in mock infected MT-4 cell cultures; assay type: functional; settings: Homo sapiens
How it was run: (§2)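 Mock-infected CEM cells (4 × 10⁵ per mL) or MT-4 cells (3 × 10⁵ per mL) were exposed to serial compound dilutions for 4 days. CC₅₀ was the concentration reducing the number of viable cells by 50%.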

MT4 [3] = assay: Concentration of compound required to inhibit HIV-2 (ROD) induced cytopathicity in MT-4 cell culture by 50%; assay type: functional, cell-based; settings: Homo sapiens
How it was run: (§3)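 MT-4 cells at 3 × 10⁵ per mL were infected with HIV-1(III_B) or HIV-2(ROD) at ∼100 CCID₅₀ per mL, then mixed 1:1 with compound dilutions. After 4 days, viability was read by the MTT method. EC₅₀ was taken as the concentration giving 50% protection against HIV-induced cytopathicity.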

[4] = Concentration of compound required to reduce by 50% the number of viable cells in mock infected CEM cell cultures; assay type: functional; settings: Homo sapiens, CCRF-CEM; how it was run: as §2
CCRF-CEM [5] = assay: Concentration of compound inhibiting Tyr181- Cys mutant HIV-1(IIIB) induced cytopathicity in CEM cell culture by 50%; assay type: functional, cell-based; settings: Homo sapiens; how it was run: as §1
MT4 [6] = assay: Concentration of compound required to inhibit HIV-1(IIIB) induced cytopathicity in MT-4 cell culture by 50%; assay type: functional, cell-based; settings: Homo sapiens; how it was run: as §3
CCRF-CEM [7] = assay: Concentration of compound inhibiting Lys103-Asn mutant HIV-1(IIIB) induced cytopathicity in CEM cell culture by 50%; assay type: functional, cell-based; settings: Homo sapiens; how it was run: as §1
CCRF-CEM [8] = assay: Concentration of compound inhibiting Glu138-Lys mutant HIV-1(IIIB) induced cytopathicity in CEM cell culture by 50%; assay type: functional, cell-based; settings: Homo sapiens; how it was run: as §1
CCRF-CEM [9] = assay: Concentration of compound required to inhibit HIV-1(IIIB) induced cytopathicity in CEM cell culture by 50%; assay type: functional, cell-based; settings: Homo sapiens
How it was run: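 CEM cells at 4 × 10⁵ per mL were infected with HIV-1(III_B) at ∼100 CCID₅₀ per mL and mixed 1:1 with serial compound dilutions. Giant cell formation was scored microscopically after 4 days. EC₅₀ was taken as the concentration giving 50% inhibition of virus-induced cytopathicity.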

[10] = test system: Human immunodeficiency virus 1; assay: Concentration of compound inhibiting Tyr181Cys mutant HIV-1(IIIB) induced cytopathicity in CEM cell culture by 50%; assay type: functional, organism-based; settings: Human immunodeficiency virus 1, CCRF-CEM; how it was run: as §1

Compound | pEC50 (CCRF-CEM [1]) | CC50 (MT4 [2]) [µM] | pEC50 (MT4 [3]) | CC50 [4] [µM] | pEC50 (CCRF-CEM [5]) | pEC50 (MT4 [6]) | pEC50 (CCRF-CEM [7]) | pEC50 (CCRF-CEM [8]) | pEC50 (CCRF-CEM [9]) | pEC50 [10]
Cc1cn([C@@H]2O[C@H](CO[Si](C)(C)C(C)(C)C)[C@@]3(OS(=O)(=O)C=C3N)[C@H]2O[Si](C)(C)C(C)(C)C)c(=O)[nH]c1=O | < 5.40 | 14 | < 4.70 | 16 | 5.52 | 7.22 | 6.40 | 5.34 | 7.22 | –
Cc1cn([C@@H]2O[C@H](CO[Si](C)(C)C(C)(C)C)[C@]3(C(N)=CS(=O)(=O)N3C)[C@H]2O[Si](C)(C)C(C)(C)C)c(=O)n(C(=O)OC(C)(C)C)c1=O | < 5.00 | 20 | < 4.70 | 20.6 | – | 5.74 | – | – | 5.46 | < 5.00
Cc1cn([C@@H]2O[C@H](CO[Si](C)(C)C(C)(C)C)[C@@]3(NS(=O)(=O)C=C3N)[C@H]2O[Si](C)(C)C(C)(C)C)c(=O)n(C)c1=O | – | – | – | 5.8 | – | – | 5.40 | < 5.00 | 6.66 | < 5.00
CCn1c(=O)c(C)cn([C@@H]2O[C@H](CO[Si](C)(C)C(C)(C)C)[C@@]3(NS(=O)(=O)C=C3N)[C@H]2O[Si](C)(C)C(C)(C)C)c1=O | – | – | – | 4.9 | – | – | < 5.70 | < 5.70 | 6.51 | < 5.70
Cc1cn([C@@H]2O[C@H](CO[Si](C)(C)C(C)(C)C)[C@]3(C(N)=CS(=O)(=O)N3C)[C@H]2O[Si](C)(C)C(C)(C)C)c(=O)n(C)c1=O | < 3.60 | > 200 | < 3.70 | > 250 | – | 6.18 | – | – | 5.60 | < 3.60
Cc1cn([C@@H]2O[C@H](CO[Si](C)(C)C(C)(C)C)[C@]3(C(N)=CS(=O)(=O)N3C)[C@H]2O[Si](C)(C)C(C)(C)C)c(=O)[nH]c1=O | < 5.00 | 19 | < 4.70 | 21.6 | – | 5.80 | – | – | 5.46 | < 5.00
Cc1cn([C@@H]2O[C@H](CO[Si](C)(C)C(C)(C)C)[C@@]3(NS(=O)(=O)C=C3N)[C@H]2O[Si](C)(C)C(C)(C)C)c(=O)n(C(=O)OC(C)(C)C)c1=O | < 5.00 | 19 | – | 21.2 | – | 6.89 | 5.30 | – | 6.37 | –
Cc1cn([C@@H]2O[C@H](CO[Si](C)(C)C(C)(C)C)[C@@]3(NS(=O)(=O)C=C3N)[C@H]2O[Si](C)(C)C(C)(C)C)c(=O)[nH]c1=O | < 5.00 | 105 | < 4.00 | 19.1 | – | 6.28 | – | – | 6.48 | < 5.00
